Data set [1] is described as follows: Cytotoxicity against human Kelly cells assessed as inhibition of cell viability incubated for 72 hrs by MTT assay. The format is functional, cell-based. Put shortly: (§1)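 MTT assay. Cells were seeded and, after 24 h, treated for 72 h with graded concentrations: 0–400, 0–50 or 0–100 μM depending on compound, with aprepitant at 0–100 μM. Media were DMEM for SH-SY5Y, DMEM/F12 for RPE-1 and RPMI for Kelly, each with 10% FBS, at 37 °C and 5% CO2.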
A general note: Tetrazolium dyes change colour on reduction, which living cells bring about.

For data set [2], the system named is SH-SY5Y. As to the kind of experiment: Cytotoxicity against human SH-SY5Y cells assessed as inhibition of cell viability incubated for 72 hrs by MTT assay. The format is functional, cell-based. Put shortly: as §1
Data set [3] can be described thus: Cytotoxicity against human RPE-1 cells assessed as inhibition of cell viability incubated for 72 hrs by MTT assay. The format is toxicity, cell-based. The settings on record: RPE-1 cells (TERT-RPE1). Summed up:
as §1

Data set [4] is described as follows: Selectivity index, ratio of IC50 for human RPE-1 cells to IC50 for human Kelly cells. Put shortly: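 Selectivity index is IC50 in nonmalignant RPE-1 divided by IC50 in the cancer line (Kelly or SH-SY5Y). The index was calculated in each individual experiment and then averaged.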
Data set [5] relates to Kelly. As to the kind of experiment: Induction of cell cycle arrest at S phase in human Kelly cells at 15 uM incubated for 48 hrs by flow cytometry. Type of data set: functional, cell-based. Put shortly: (§2)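 For cell cycle analysis, Kelly cells were treated 48 h with analogs at 20 or 40 μM or aprepitant at 15 μM. Cells were then harvested, fixed and stained with PI/RNase. G0/G1, S and G2/M fractions were measured by flow cytometry; mean ± SEM, n = 3 independent experiments.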
A general note: In flow cytometry, cells or beads pass a laser one at a time.

Data set [6] concerns Kelly. As to the kind of experiment: Induction of cell cycle arrest at G2/M phase in human Kelly cells at 15 uM incubated for 48 hrs by flow cytometry. Type of data set: functional, cell-based. Summed up:
as §2

Calls of active or inactive are those of the source. No cut-off for these calls is given here.

For orientation: IC50 means the concentration needed to halve the response being measured.

Turning to `C[C@@H](O[C@H]1O[C@@H]2CO[C@@H](c3ccccc3)O[C@H]2[C@H](N=[N+]=[N-])[C@H]1OCc1ccc(F)cc1)c1cc(C(F)(F)F)cc(C(F)(F)F)c1`, in data set [1], the IC50 stood at 234 µM.
Regarding `C[C@@H](O[C@H]1O[C@H](CO)[C@@H](O)[C@H](N=[N+]=[N-])[C@H]1OCc1ccc(F)cc1)c1cc(C(F)(F)F)cc(C(F)(F)F)c1`, the IC50 in data set [1] amounted to 88.4 µM.
For the molecule `C[C@@H](O[C@H]1O[C@@H]2CO[C@@H](c3ccccc3)O[C@@H]2[C@H](O)[C@H]1OCc1ccc(F)cc1)c1cc(C(F)(F)F)cc(C(F)(F)F)c1`, the IC50 in data set [1] was found to be 112 µM; in data set [2] it was 128 µM.
As for `C[C@@H](O[C@H]1OCCN(Cc2n[nH]c(=O)[nH]2)[C@H]1c1ccc(F)cc1)c1cc(C(F)(F)F)cc(C(F)(F)F)c1` [APREPITANT], the IC50 in data set [1] worked out at 15.1 µM. For the same molecule, in data set [3], the IC50 at 72 h worked out at 176 µM. Besides, the “Ratio IC50” value in data set [4] is recorded as 11.7. Moreover, in data set [5], the result was Active. Besides, the outcome in data set [6] was inactive.
On to `C[C@@H](O[C@H]1O[C@H](CO)[C@@H](O)[C@H](N)[C@H]1OCc1ccc(F)cc1)c1cc(C(F)(F)F)cc(C(F)(F)F)c1`, for which, in data set [1], the IC50 worked out at 33.6 µM. Besides, in data set [3], the IC50 at 72 h is 146 µM. Also, the “Ratio IC50” value in data set [4] is on record as 4.3.
For the molecule `C[C@@H](O[C@@H]1O[C@@H]2CO[C@@H](c3ccccc3)O[C@H]2[C@H](N=[N+]=[N-])[C@H]1OCc1ccc(F)cc1)c1cc(C(F)(F)F)cc(C(F)(F)F)c1`, the IC50 in data set [1] is 107 µM.
`C[C@@H](O[C@H]1O[C@@H]2CO[C@@H](c3ccccc3)O[C@H]2[C@H](N)[C@H]1OCc1ccc(F)cc1)c1cc(C(F)(F)F)cc(C(F)(F)F)c1`: in data set [1], the IC50 was determined as 6.3 µM. For the same molecule, the half-maximal inhibitory concentration (IC50) at 72 h in data set [3] stood at 92.3 µM. For the same molecule, in data set [4], the “Ratio IC50” value was determined as 14.7.
Take `C[C@@H](O[C@@H]1O[C@H](CO)[C@@H](O)[C@H](N=[N+]=[N-])[C@H]1OCc1ccc(F)cc1)c1cc(C(F)(F)F)cc(C(F)(F)F)c1`: the IC50 in data set [1] turned out to be 16.8 µM.
On to `C[C@@H](O[C@@H]1O[C@@H]2CO[C@@H](c3ccccc3)O[C@@H]2[C@H](O)[C@H]1OCc1ccc(F)cc1)c1cc(C(F)(F)F)cc(C(F)(F)F)c1`, for which, in data set [1], the IC50 was found to be 48.5 µM. Also, the IC50 at 72 h in data set [3] was determined as 251 µM. For the same molecule, the “Ratio IC50” value in data set [4] turned out to be 4.6.

Values taken from ChEMBL document CHEMBL5537144, “Biological evaluation of carbohydrate-based aprepitant analogs for neuroblastoma treatment” (Eur J Med Chem, 2024).
